pIC50, pKi: −log10 of the molar value. The source made the active and inactive calls. The calls are words filed in the database; no cut-off is given here.
Tests used:
[1] = target: T1, Glycogen phosphorylase, liver form (Homo sapiens, UniProt P06737); assay: Inhibition of glycogen phosphorylase in human hepatocytes assessed as glucagon stimulated glycogen content after 3 hrs by colorimetric GOD method; type: cell-based, Hepatocyte
T1 sequence (P06737 whole entry): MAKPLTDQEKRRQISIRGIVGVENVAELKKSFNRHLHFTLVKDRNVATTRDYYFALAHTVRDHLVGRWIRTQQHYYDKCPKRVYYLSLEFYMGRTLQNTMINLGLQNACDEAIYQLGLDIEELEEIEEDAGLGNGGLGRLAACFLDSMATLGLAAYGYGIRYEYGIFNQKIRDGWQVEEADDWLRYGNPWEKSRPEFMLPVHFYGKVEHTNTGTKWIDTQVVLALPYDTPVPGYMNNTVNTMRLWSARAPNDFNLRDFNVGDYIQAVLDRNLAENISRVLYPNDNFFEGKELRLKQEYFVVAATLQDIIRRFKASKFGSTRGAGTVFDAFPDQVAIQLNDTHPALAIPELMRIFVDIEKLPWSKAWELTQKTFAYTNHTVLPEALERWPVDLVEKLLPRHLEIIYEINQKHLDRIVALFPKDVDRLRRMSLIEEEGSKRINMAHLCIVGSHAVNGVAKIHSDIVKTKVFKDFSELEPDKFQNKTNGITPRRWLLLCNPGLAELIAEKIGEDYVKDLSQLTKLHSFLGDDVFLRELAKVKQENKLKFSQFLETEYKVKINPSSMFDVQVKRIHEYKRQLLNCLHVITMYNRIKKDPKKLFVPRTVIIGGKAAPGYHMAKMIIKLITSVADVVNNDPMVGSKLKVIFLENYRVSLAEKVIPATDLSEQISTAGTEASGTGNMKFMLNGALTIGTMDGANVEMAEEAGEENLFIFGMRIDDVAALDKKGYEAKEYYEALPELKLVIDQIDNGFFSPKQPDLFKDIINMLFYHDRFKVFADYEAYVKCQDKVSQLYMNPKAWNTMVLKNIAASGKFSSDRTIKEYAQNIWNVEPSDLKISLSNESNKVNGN
Procedure, shortened: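 Human hepatocytes, glycogen-loaded 20 h, then 3 h in glucose-free DMEM with 100 nM glucagon and inhibitor. Washed cells digested with amyloglucosidase (0.75 UI/mL, acetate pH 4.8) for 2 h at 40 °C. Released glucose quantified by glucose oxidase. IC50 from % of glucagon-stimulated glycogen, triplicates across 3-5 cultures.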

[2] = target: T1, Glycogen phosphorylase, liver form; assay: Inhibition of glycogen phosphorylase in human hepatocytes assessed as decrease in glucagon stimulated glucose release after 3 hrs by glucose oxidase method; type: cell-based, Hepatocyte
Procedure, shortened: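 Human hepatocytes isolated by two-step perfusion of surgical liver pieces and seeded at 1×10⁶/well. Glycogen-loaded for 20 h in medium containing insulin, dexamethasone and 4.5 g/L glucose. Then 3 h in glucose-free DMEM with 100 nM glucagon and inhibitor at several concentrations. Supernatant glucose measured by glucose oxidase (A492). IC50 from % of glucagon-stimulated value, triplicates across 3-5 cultures.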

[3] = target: T2, Glycogen phosphorylase, liver form (Rattus norvegicus, UniProt P09811); assay: Inhibition of glycogen phosphorylase in Wistar rat hepatocytes assessed as decrease in glucagon stimulated glucose release after 3 hrs by glucose oxidase method; type: cell-based, Hepatocyte
T2 sequence (P09811 whole entry): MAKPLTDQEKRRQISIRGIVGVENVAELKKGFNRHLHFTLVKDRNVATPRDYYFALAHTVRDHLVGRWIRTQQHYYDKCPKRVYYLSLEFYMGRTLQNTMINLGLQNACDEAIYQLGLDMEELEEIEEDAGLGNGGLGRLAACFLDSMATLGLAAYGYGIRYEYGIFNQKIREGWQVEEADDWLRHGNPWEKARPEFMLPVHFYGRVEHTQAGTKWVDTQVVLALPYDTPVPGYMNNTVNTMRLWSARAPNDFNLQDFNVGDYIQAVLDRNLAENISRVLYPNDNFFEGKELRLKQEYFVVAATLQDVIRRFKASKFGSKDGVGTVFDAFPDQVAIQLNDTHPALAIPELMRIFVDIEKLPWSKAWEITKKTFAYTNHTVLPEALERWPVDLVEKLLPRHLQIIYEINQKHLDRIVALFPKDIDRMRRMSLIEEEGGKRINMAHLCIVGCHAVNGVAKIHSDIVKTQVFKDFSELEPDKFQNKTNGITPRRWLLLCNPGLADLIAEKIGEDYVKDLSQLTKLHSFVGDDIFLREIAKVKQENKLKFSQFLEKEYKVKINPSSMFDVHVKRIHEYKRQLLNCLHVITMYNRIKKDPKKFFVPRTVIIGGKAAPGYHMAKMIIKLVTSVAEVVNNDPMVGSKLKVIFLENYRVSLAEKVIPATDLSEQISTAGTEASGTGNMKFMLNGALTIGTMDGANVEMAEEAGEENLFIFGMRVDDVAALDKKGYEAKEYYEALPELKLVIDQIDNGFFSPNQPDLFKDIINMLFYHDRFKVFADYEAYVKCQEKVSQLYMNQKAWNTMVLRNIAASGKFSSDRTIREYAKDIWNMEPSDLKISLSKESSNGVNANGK
Procedure, shortened: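 Hepatocytes from male Wistar rats (160-220 g) isolated by two-step perfusion, viability >75%. Seeded at 830,000 cells/well, then cultured 24 h with 100 nM dexamethasone. Incubated 3 h in Hepes-bicarbonate buffer pH 7.4 with 0.1% BSA, 100 nM glucagon and inhibitor at several concentrations. Supernatant glucose measured by glucose oxidase (A492). IC50 taken from % of glucagon-stimulated value, mean of three independent experiments.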

[4] = target: T3, Glycogen phosphorylase, muscle form (Oryctolagus cuniculus, UniProt P00489); assay: Inhibition of rabbit muscle glycogen phosphorylase b
T3 sequence (P00489 whole entry): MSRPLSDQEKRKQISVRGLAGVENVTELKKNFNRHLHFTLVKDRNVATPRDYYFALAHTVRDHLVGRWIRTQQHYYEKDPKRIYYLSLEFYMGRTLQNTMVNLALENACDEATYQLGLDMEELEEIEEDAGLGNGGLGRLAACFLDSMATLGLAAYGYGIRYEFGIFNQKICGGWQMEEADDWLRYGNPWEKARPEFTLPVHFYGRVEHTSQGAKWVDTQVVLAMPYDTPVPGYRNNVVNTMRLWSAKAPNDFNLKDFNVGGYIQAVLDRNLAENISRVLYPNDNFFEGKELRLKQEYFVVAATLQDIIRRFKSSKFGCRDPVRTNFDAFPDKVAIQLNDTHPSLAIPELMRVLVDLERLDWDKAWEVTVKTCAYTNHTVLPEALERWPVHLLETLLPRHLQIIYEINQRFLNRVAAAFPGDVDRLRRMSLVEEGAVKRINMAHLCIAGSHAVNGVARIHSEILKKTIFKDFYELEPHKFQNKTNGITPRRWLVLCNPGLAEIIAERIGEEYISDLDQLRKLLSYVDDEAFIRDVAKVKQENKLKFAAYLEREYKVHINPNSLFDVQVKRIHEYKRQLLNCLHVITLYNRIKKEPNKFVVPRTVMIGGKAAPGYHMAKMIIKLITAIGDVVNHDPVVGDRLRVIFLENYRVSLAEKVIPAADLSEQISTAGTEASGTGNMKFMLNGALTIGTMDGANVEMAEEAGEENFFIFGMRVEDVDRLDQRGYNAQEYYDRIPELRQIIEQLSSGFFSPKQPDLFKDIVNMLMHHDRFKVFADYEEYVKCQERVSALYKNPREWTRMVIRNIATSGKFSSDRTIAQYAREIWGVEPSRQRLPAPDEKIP

[5] = target: T3, Glycogen phosphorylase, muscle form; assay: Competitive inhibition of rabbit muscle glycogen phosphorylase b by Lineweaver-Burk plot analysis in presence of glucose 1-phosphate
[6] = system: Rattus norvegicus; assay: Anti-hyperglycemic activity in Zucker fa/fa rat model assessed as decrease in liver glucose production at 30 mg/kg, po administered as single dose for 20 mins followed by glucagon challenge measured for 45 mins by glucose oxidase method; type: functional; design: scale not given: the % may be the effect or the level left
Procedure, shortened: (§1)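 Acute glucagon challenge in male Zucker fa/fa rats, 10-13 weeks old, 3 treated and 3 vehicle per experiment. Single oral dose (7.5-90 mg/kg range; vehicle 4-5 mL/kg po) given 65 min before the final blood glucose reading. Glucagon 200 µg/kg SC. Tail-vein plasma taken at 0, 10, 20 and 45 min, glucose by glucose oxidase. Hepatic glucose production read as 45-min AUC.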

[7] = system: Rattus norvegicus; assay: Anti-hyperglycemic activity in po dosed Zucker fa/fa rat model assessed as decrease in liver glucose production administered 20 mins followed by glucagon challenge measured for 45 mins by glucose oxidase method; type: functional, organism-based; procedure, shortened: as §1
[8] = system: Rattus norvegicus; assay: Anti-hyperglycemic activity in Zucker fa/fa rat model assessed as decrease in insulin output at 30 mg/kg, po administered for 4 days followed by glucagon challenge for 2 days measured for 45 mins; type: functional, organism-based
Procedure, shortened: (§2)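 Male Zucker fa/fa rats, 10-13 weeks old, after 5 days of stabilization; 3 dosed and 3 vehicle controls. Daily oral dosing at 30 mg/kg for 4 days, then glucagon challenge (200 µg/kg, scapular SC). Tail-vein blood taken at 0, 10, 20 and 45 min. Plasma glucose by glucose oxidase, insulin by radioimmunoassay, each expressed as delta from basal. Glucose output given as 45-min AUC.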

[9] = system: Rattus norvegicus; assay: Anti-hyperglycemic activity in Zucker fa/fa rat model assessed as decrease in liver glucose production at 15 mg/kg, po administered as single dose for 20 mins followed by glucagon challenge measured for 45 mins by glucose oxidase method; type: functional; design: scale not given: the % may be the effect or the level left; procedure, shortened: as §1
[10] = system: Rattus norvegicus; assay: Anti-hyperglycemic activity in Zucker fa/fa rat model assessed as decrease in liver glucose production at 7.5 mg/kg, po administered as single dose for 20 mins followed by glucagon challenge measured for 45 mins by glucose oxidase method; type: functional; design: scale not given: the % may be the effect or the level left; procedure, shortened: as §1
[11] = system: Rattus norvegicus; assay: Anti-hyperglycemic activity in glucagon challenged Zucker fa/fa rat model assessed as decrease in insulinemia at 30 mg/kg, po administered for 6 days measured for 60 mins post last dose by OGTT relative to control; type: functional, organism-based
Procedure, shortened: (§3)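 Zucker fa/fa rats received 30 mg/kg po daily for 6 days, with a glucagon challenge after day 4. They were then fasted overnight and given an OGTT (glucose 3 g/kg). Tail-vein plasma glucose measured by glucose oxidase and insulin by radioimmunoassay, each expressed as delta from basal per rat.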

[12] = system: Rattus norvegicus; assay: Anti-hyperglycemic activity in glucagon challenged Zucker fa/fa rat model assessed as decrease in glycaemia at 30 mg/kg, po administered for 6 days measured for 60 mins post last dose by OGTT relative to control; type: functional, organism-based; procedure, shortened: as §3
[13] = system: Rattus norvegicus; assay: Anti-hyperglycemic activity in Zucker fa/fa rat model assessed as decrease in hepatic glucose production at 30 mg/kg, po administered for 4 days followed by glucagon challenge for 2 days measured for 45 mins; type: functional; design: scale not given: the % may be the effect or the level left; procedure, shortened: as §2
[14] = system: Rattus norvegicus; assay: Anti-hyperglycemic activity in Zucker fa/fa rat model assessed as decrease in liver glucose production at 60 mg/kg, po administered as single dose for 20 mins followed by glucagon challenge measured for 45 mins by glucose oxidase method; type: functional; design: scale not given: the % may be the effect or the level left; procedure, shortened: as §1

SMILES | pIC50 [1] | pIC50 [2] | pIC50 [3] | pIC50 [4] | further results
CC(=O)OC[C@H]1O[C@@]2(CC(c3ccc4ccccc4c3)=NO2)[C@H](OC(C)=O)[C@@H](OC(C)=O)[C@@H]1OC(C)=O | 5.62 | 5.60 | 4.87 | – | –
O=C1CNC(=O)[C@@]2(N1)O[C@H](CO)[C@@H](O)[C@H](O)[C@H]2O | – | – | – | – | pKi [5]: 4.22
OC[C@H]1O[C@@]2(CC(c3ccc4c(c3)OCO4)=NO2)[C@H](O)[C@@H](O)[C@@H]1O | < 4.00 | < 4.00 | < 4.00 | 4.09 | –
COc1cc(OC)cc(C2=NO[C@@]3(C2)O[C@H](CO)[C@@H](O)[C@H](O)[C@H]3O)c1 | < 4.00 | < 4.00 | < 4.00 | 3.49 | –
OC[C@H]1O[C@@]2(CC(c3c[nH]c4ccccc34)=NO2)[C@H](O)[C@@H](O)[C@@H]1O | – | – | – | 3.10 | –
OC[C@H]1O[C@@]2(CC(c3cc4ccccc4c4ccccc34)=NO2)[C@H](O)[C@@H](O)[C@@H]1O | < 4.00 | < 4.00 | < 4.00 | 4.09 | –
COc1ccc2cc(C3=NO[C@@]4(C3)O[C@H](CO)[C@@H](O)[C@H](O)[C@H]4O)ccc2c1 | – | – | – | 4.56 | –
OC[C@H]1O[C@@]2(CC(c3ccc4ccccc4c3)=NO2)[C@H](O)[C@@H](O)[C@@H]1O | 4.85 | 4.70 | 4.44 | – | Activity [6]: 30%; Activity [7]: Dose-dependent effect; Activity [8]: Active; Activity [9]: 18%; Activity [10]: 3%; Activity [11]: Active; Activity [12]: inactive; Activity [13]: 19%; Activity [14]: 33%
OC[C@H]1O[C@@]2(CC(c3cc4ccccc4[nH]3)=NO2)[C@H](O)[C@@H](O)[C@@H]1O | – | – | – | 3.55 | –

Second part, led by results:

pIC50 [1] | pIC50 [2] | pIC50 [3] | pIC50 [4] | SMILES | further results
4.86 | 4.65 | 4.52 | 5.81 | OC[C@H]1O[C@@]2(CC(c3ccc4cc(O)ccc4c3)=NO2)[C@H](O)[C@@H](O)[C@@H]1O | –
< 4.00 | < 4.00 | < 4.00 | 5.25 | CSc1ccc(C2=NO[C@@]3(C2)O[C@H](CO)[C@@H](O)[C@H](O)[C@H]3O)cc1 | –
– | – | – | 4.60 | OC[C@H]1O[C@@]2(CC(c3cc4ccccc4o3)=NO2)[C@H](O)[C@@H](O)[C@@H]1O | –
< 4.00 | < 4.00 | < 4.00 | 4.88 | OC[C@H]1O[C@@]2(CC(c3ccc4c(c3)OCCO4)=NO2)[C@H](O)[C@@H](O)[C@@H]1O | –
– | – | – | 5.00 | OC[C@H]1O[C@@]2(CC(c3cc4ccccc4s3)=NO2)[C@H](O)[C@@H](O)[C@@H]1O | –
– | – | – | 5.21 | OC[C@H]1O[C@@]2(CC(c3nc4ccccc4s3)=NO2)[C@H](O)[C@@H](O)[C@@H]1O | –

Reference: ChEMBL document CHEMBL3763106, “Glucose-derived spiro-isoxazolines are anti-hyperglycemic agents against type 2 diabetes through glycogen phosphorylase inhibition” (Eur J Med Chem, 2016)
